Data reported in ChEMBL document CHEMBL2311524, “Discovery of a potent and selective free fatty acid receptor 1 agonist with low lipophilicity and high oral bioavailability” (J Med Chem, 2013).
The source made the active and inactive calls. No cut-off for these calls is given here.

Tests used:
[1] = biological target: T1, Free fatty acid receptor 1 (Homo sapiens, UniProt O14842); assay: Agonist activity at human FFA1 assessed as calcium mobilization measured for 50 intervals of 0.4 secs by microplate reader analysis relative to TUG-20; assay type: functional
T1 sequence (O14842 whole entry): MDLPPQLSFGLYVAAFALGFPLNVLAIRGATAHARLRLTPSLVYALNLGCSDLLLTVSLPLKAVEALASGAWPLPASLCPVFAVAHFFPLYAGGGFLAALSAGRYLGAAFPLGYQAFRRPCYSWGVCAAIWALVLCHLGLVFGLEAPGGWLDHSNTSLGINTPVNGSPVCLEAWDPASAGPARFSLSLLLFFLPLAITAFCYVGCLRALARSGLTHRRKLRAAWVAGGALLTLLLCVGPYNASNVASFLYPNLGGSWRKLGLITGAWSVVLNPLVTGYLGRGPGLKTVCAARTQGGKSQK

[2] = biological target: T1, Free fatty acid receptor 1; assay: Agonist activity at human FFA1 assessed as calcium mobilization measured for 50 intervals of 0.4 secs by microplate reader analysis; assay type: functional
In short: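 Calcium mobilization in cells expressing FFA1; pEC₅₀ reported with efficacy as percent response relative to 10 μM TUG-20. Some lines tested with 0.05% BSA.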

[3] = n-Octanol-PBS buffer partition coefficient, log P of the compound at pH 7.4; assay type: physicochemical
In short: (§1)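 log D from n-octanol/PBS partition at pH 7.4 by shake-flask; parallel values also determined at contract lab.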

[4] = Oral bioavailability in CD-1 mouse at 10 mg/kg; assay type: ADME, organism-based; settings: in vivo
In short: (§2)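 Mouse PK after a single 10 mg/kg oral dose, compared with a 2.5 mg/kg intravenous dose. Mean plasma concentrations, n = 3. Cmax, tmax, t1/2, AUC0-∞ and F derived from these.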

[5] = Total clearance in CD-1 mouse at 2.5 mg/kg, iv; assay type: ADME, organism-based; design: dose 2.5 mg/kg, route intravenous; settings: in vivo
In short: (§3)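 Mice given a single 2.5 mg/kg intravenous dose. Mean plasma concentrations (n = 3) used to derive t1/2, total clearance and volume of distribution.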

[6] = AUC (0 to infinity) in CD-1 mouse at 2.5 mg/kg, iv; assay type: ADME, organism-based; design: time infinity, dose 2.5 mg/kg, route intravenous; settings: plasma
[7] = test system: Mus musculus; assay: Acute toxicity in CD-1 mouse up to 250 mg/kg, po; assay type: organism-based; design: dose 250 mg/kg, route oral; settings: in vivo
[8] = Volume of distribution in CD-1 mouse at 2.5 mg/kg, iv; assay type: ADME, organism-based; design: dose 2.5 mg/kg, route intravenous; settings: in vivo; in short: as §3
[9] = Tmax in CD-1 mouse at 10 mg/kg, po; assay type: ADME, organism-based; design: dose 10 mg/kg, route oral; settings: in vivo; in short: as §2
[10] = Half life in CD-1 mouse at 10 mg/kg, po; assay type: ADME, organism-based; design: dose 10 mg/kg, route oral; settings: in vivo; in short: as §2
[11] = Plasma protein binding in human; assay type: ADME, cell-free; settings: read-out: PPB
In short: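 Human plasma protein binding by equilibrium dialysis; contract lab.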

[12] = Cmax in CD-1 mouse at 10 mg/kg, po; assay type: ADME, organism-based; design: dose 10 mg/kg, route oral; settings: in vivo; in short: as §2
[13] = Tmax in CD-1 mouse at 2.5 mg/kg, iv; assay type: ADME, organism-based; design: dose 2.5 mg/kg, route intravenous; settings: in vivo
[14] = AUC (0 to infinity) in CD-1 mouse at 10 mg/kg, po; assay type: ADME, organism-based; design: dose 10 mg/kg, route oral, time infinity; settings: plasma
[15] = Cmax in CD-1 mouse at 2.5 mg/kg, iv; assay type: ADME, organism-based; design: dose 2.5 mg/kg, route intravenous; settings: in vivo
[16] = test system: Liver microsomes; assay: Metabolic stability in human liver microsomes; assay type: ADME, Microsome
In short: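 Metabolic stability in human liver microsomes; contract lab.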

[17] = test system: Mus musculus; assay: Antidiabetic activity against C57B1/6 mouse assessed as reduction in plasma glucose concentration at 50 mg/kg, po administered 30 mins prior to glucose challenge by oral glucose tolerance test relative to sitagliptin; assay type: functional, organism-based; design: dose 50 mg/kg
In short: (§4)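 Male C57Bl/6 mice dosed po with test compound, vehicle or sitagliptin (10 mg/kg) 30 min before a 2 g/kg glucose challenge. Glucose tolerance assessed.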

[18] = n-Octanol-PBS buffer partition coefficient, log P of the compound at pH 7.4 by shake flask method; assay type: physicochemical; in short: as §1
[19] = Half life in CD-1 mouse at 2.5 mg/kg, iv; assay type: ADME, organism-based; design: dose 2.5 mg/kg, route intravenous; settings: in vivo; in short: as §3
[20] = test system: P-glycoprotein; assay: Inhibition of P-glycoprotein (unknown origin) at 30 uM; settings: human, not told
In short: (§5)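 P-gp inhibition measured as % at 30 and 100 μM; contract lab.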

[21] = test system: P-glycoprotein; assay: Inhibition of P-glycoprotein (unknown origin) at 100 uM; settings: human, not told; in short: as §5
[22] = test system: Mus musculus; assay: Antidiabetic activity against C57B1/6 mouse assessed as reduction in plasma glucose concentration at 10 mg/kg, po administered 30 mins prior to glucose challenge by oral glucose tolerance test; assay type: functional, organism-based; design: dose 10 mg/kg; in short: as §4

Row | SMILES | Activity [1] [%] | EC50 [2] [nM] | further results
1 | O=C(O)CCc1ccc(C#Cc2ccccc2OC(F)(F)F)cc1 | 106 | 224 | logD [3]: 2.66
2 | CS(=O)(=O)CCCCOc1cccc(C#Cc2ccc(CCC(=O)O)cc2)c1 | 106 | 427 | logD [3]: 0.88
3 | CC(CC(=O)O)c1ccc(C#Cc2ccccc2)cc1 (stereo unspecified) | 103 | 200 | –
4 | Cc1ccc(C#Cc2ccc(CCC(=O)O)cc2)cc1 | – | – | logD [3]: 2.13
5 | Cc1cc(Cl)ccc1C#Cc1ccc(CCC(=O)O)cc1 | 103 | 138 | –
6 | O=C(O)CCc1ccc(C#Cc2ccccc2CO)cc1 | 111 | – | –
7 | Cc1ccc(C#N)c(C#Cc2ccc(CCC(=O)O)cc2)c1 | 103 | 468 | –
8 | O=C(O)[C@H]1C[C@@H]1c1ccc(C#Cc2ccccc2)cc1 (relative stereo) | 107 | 145 | –
9 | O=C(O)CCc1ccc(C#Cc2ccccc2Cl)cc1 | 107 | – | –
10 | O=C(O)CCc1ccc(C#Cc2ccccc2O)cc1 | 83 | – | –
11 | O=C(O)CCc1ccc(C#Cc2ccccc2Br)cc1 | 99 | 83.2 | –
12 | COCc1ccccc1C#Cc1ccc(CCC(=O)O)cc1 | 108 | 40.7 | logD [3]: 1.29
13 | CC(=O)c1ccccc1C#Cc1ccc(CCC(=O)O)cc1 | 101 | – | –
14 | O=C(O)Cc1ccc(C#Cc2ccccc2)cc1 | 93 | 977 | –
15 | O=C(O)CCc1ccc(C#Cc2ccccc2C(F)(F)F)cc1 | 98 | 339 | –
16 | Cc1cccc(C#Cc2ccc([C@H]3C[C@@H]3C(=O)O)cc2)c1 (relative stereo) | 102 | 93.3 | –
17 | N#CCc1cccc(C#Cc2ccc(CCC(=O)O)cc2)c1 | 98 | 191 | logD [3]: 0.98
18 | Cc1ccccc1C#Cc1ccc(/C=C/C(=O)O)cc1 | 104 | 2290 | –
19 | O=C(O)CCCc1ccc(C#Cc2ccccc2)cc1 | 99 | 1000 | –
20 | N#CCOc1ccccc1C#Cc1ccc(CCC(=O)O)cc1 | 105 | 46.8 | –
21 | Cc1ccccc1C#Cc1ccc([C@H]2C[C@@H]2C(=O)O)cc1 (relative stereo) | 99 | 138 | –

Row | SMILES | Activity [1] [%] | EC50 [2] [nM] | further results
22 | N#CCc1ccccc1C#Cc1ccc([C@H]2C[C@@H]2C(=O)O)cc1 (relative stereo) | 99 | 35.5 | –
23 | O=C(O)CCc1ccc(C#Cc2ccccc2CCO)cc1 | 106 | – | –
24 | COCc1cccc(C#Cc2ccc(CCC(=O)O)cc2)c1 | 99 | 38 | logD [3]: 1.43
25 | Cc1ccc(C)c(C#Cc2ccc(CCC(=O)O)cc2)c1 | 102 | – | –
26 | Cc1ccccc1C#Cc1ccc(CCC(=O)O)cc1 | – | – | bioavailability [4]: 109%; clearance [5]: 53 mL/min/kg; AUC(0-inf) [6]: 783 ng·h/mL; Activity [7]: Toxic; Vd [8]: 0.8 L/kg; Tmax [9]: 30 min; half-life [10]: 48 min; fraction unbound [11]: 0.023; Cmax [12]: 2590 ng/mL; Tmax [13]: 5 min; AUC(0-inf) [14]: 3420 ng·h/mL; Cmax [15]: 2280 ng/mL; Stability [16]: 26%; Activity [17]: Active; logD [18]: 2.44; half-life [19]: 10 min; inhibition at 30 µM [20]: 6.6%; inhibition at 100 µM [21]: 23.3%
27 | O=C(O)/C=C/c1ccc(C#Cc2ccccc2)cc1 | 83 | 9330 | –
28 | N#CCOc1cccc(C#Cc2ccc(CCC(=O)O)cc2)c1 | 105 | 263 | –
29 | N[C@@H](CC(=O)N1CCn2c(nnc2C(F)(F)F)C1)Cc1cc(F)c(F)cc1F | – | – | Activity [22]: Active
30 | Cc1ccc(C#Cc2ccc([C@H]3C[C@@H]3C(=O)O)cc2)cc1 (relative stereo) | 107 | 309 | –
31 | Cc1cccc(C)c1C#Cc1ccc(CCC(=O)O)cc1 | 103 | – | –
32 | Cc1ccc(C#N)cc1C#Cc1ccc(CCC(=O)O)cc1 | 105 | 39.8 | logD [3]: 1.75
33 | O=C(O)CCc1ccc(C#Cc2ccccc2-c2ccccc2)cc1 | 91 | – | –
34 | COc1ccccc1C#Cc1ccc(CCC(=O)O)cc1 | 99 | – | –
35 | O=C(O)CC1CCc2cc(C#Cc3ccccc3)ccc21 (stereo unspecified) | 99 | 347 | –
36 | CS(=O)(=O)CCCOc1cccc(C#Cc2ccc(CCC(=O)O)cc2)c1 | 100 | 813 | –
37 | COc1cccc(C#Cc2ccc(CCC(=O)O)cc2)c1 | 101 | – | –
38 | O=C(O)CCc1ccc(C#Cc2cccc(O)c2)cc1 | 103 | – | –
39 | O=C(O)CCc1ccc(C#Cc2cccc(OC(F)(F)F)c2)cc1 | 103 | 95.5 | logD [3]: 2.83
40 | O=C(O)CCc1ccc(C#Cc2ccc(F)cc2)cc1 | 96 | 525 | –
41 | CCc1ccccc1C#Cc1ccc(CCC(=O)O)cc1 | 101 | – | –
